# In the library only some 2.1% were active in any assay of this set; here they are far more common.
# FAS TE block = FAS thioesterase domain inhibitors, primary screen, biochemical, fluorescence intensity, uHTS; actives 0.67% (n = 360,000); recombinant FAS-TE, OMFH fluorogenic substrate, fluorescence endpoint; Fatty acid synthase (Homo sapiens), P49327; inhibition, % at 15 µM;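 active = compounds whose normalised, plate-corrected inhibition of enzyme fluorescence in the single-dose primary screen is 50% or more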;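 also: 0% = DMSO with enzyme and 100% = substrate without enzyme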
# RanGTP-Impb inh = inhibitors of RanGTP-importin-beta interaction, primary screen, biochemical, FRET, CFP-Ran, YFP-importin-beta, homogeneous. Ran GTPase (GTP-bound) - importin-beta complex. cell-free CFP-Ran/YFP-importin-beta FRET ratio. inhibition, % (concentration not given with the values). actives 1.1% (n = 300,000). AID 2216, 2009;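 active = more than half of the replicate wells show a fall in the fluorescence ratio signal beyond about 16%, limit read from the data, passing the limit was not always enough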;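 also: 0% = DMSO wells and 100% = Ran loaded with GDP instead of GTP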
# Runt-CBFb FRET = inhibitors of RUNX1 Runt–CBFb binding, primary screen, biochemical, FRET, Cerulean-Runt, Venus-CBFb, uHTS | Cerulean-Runt/Venus-CBFb FRET ratio 530/480, 1 h | actives 0.46% (n = 220,000) | inhibition, % at 20 µM | AID 1496, 2009 | Runt-related transcription factor 1 (Homo sapiens) + Core-binding factor subunit beta …;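 active = inhibition over about 50% at 20 µM in the single-dose screen, limit read from the data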;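 also: 0% = DMSO wells and 100% = excess unlabeled CBFb competitor control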
#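 test system = Cerulean-tagged RUNX1 Runt domain (FRET donor) fusion protein | reagent = Venus-CBFb binding partner, 100 nM | incubation = protein complex preformed 1 h, compound exposure 1 h, room temperature, dark | detection = FRET fluorescence | read-out basis = loss of energy transfer signal | controls = 5 µM unlabeled CBFb as full-inhibition high control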
# Runt-SMMHC FRET = inhibitors of RUNX1 Runt–CBFb-SMMHC binding, primary screen, biochemical, FRET, Cerulean-Runt, Venus-CBFb-SMMHC, uHTS; AID 1434, 2008; Runt-related transcription factor 1 (Homo sapiens) + Core-binding factor subunit beta …; inhibition, % at 20 µM; Cerulean-Runt/Venus-CBFb-SMMHC FRET ratio 530/480, 1 h; actives 0.74% (n = 220,000);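 active = mean inhibition across duplicate retests at 20 µM reaching about 50%, limit read from the data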;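 also: 0% = DMSO wells and 100% = wells with excess untagged CBFb-SMMHC; inhibitors lower the FRET ratio by blocking Runt binding to CBFb-SMMHC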
# Calpain2 inh = inhibitors of pig calpain II, primary screen, biochemical, fluorogenic peptide substrate, 1536-well; purified calpain II, 30 min; actives 0.37% (n = 220,000); inhibition, % at 16 µM;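 active = inhibition above about 50%, limit read from the data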
# Numbers without * were called inactive; i = inactive; ? = inconclusive; . = no result given.
SMILES,FAS TE block,RanGTP-Impb inh,Runt-CBFb FRET,Runt-SMMHC FRET,Calpain2 inh
CCCN(CCC)Cc1c(C(=O)N/N=C/c2ccc(C)o2)nnn1-c1nonc1N,-5.6,-0.8,.,.,.
Cc1ccc(-c2csc3ncnc(N4CCN(Cc5ccccc5)CC4)c23)cc1,16.5,3.6,.,.,.
COC(=O)C1=C(C)N(CC2CCCO2)C(=O)C1 (centres undefined),-7.9,16.7*,-1.1,1.6,-17.9
CCN(CC(O)Cn1c2ccccc2c2ccccc21)S(=O)(=O)c1ccc(F)cc1 (centres undefined),13.8,.,-3.1,-0.3,69.4*
CC(C)OCCCNC(=O)CCCC(=O)Nc1ccc(OCCc2ccccc2)cc1,10.5,4.5,.,.,.
CC1(C)CC(=O)C=C(CN2C(=O)c3ccccc3C2=O)C1=O,-5.7,.,.,.,.
O=S(=O)(Nc1nc2ccccc2nc1Nc1ccc(N2CCOCC2)cc1)c1cc(Cl)ccc1Cl,22.9,37.4*,2.3,-7.4,3.5
O=C(CCNC(=O)c1ccc([N+](=O)[O-])cc1)Nc1ccc(F)cc1,47.2,?,.,.,.
CC(=O)c1c(N2CCN(CCO)CC2)nc(=S)n(-c2ccccc2)c1C,-1.8,61.6*,65.1*,92.5*,-27.0
CN(C)CCCN(Cc1ccccc1)C(=S)Nc1ccc(OC(F)F)cc1,-9.3,18.2*,-0.9,3.4,0.2
Cc1ccc(C(=O)NCC(=O)OCn2nnc3ccccc3c2=O)cc1,-7.9,.,.,.,.
O=C(O)CN1C(=O)C2C3CC(C2C1=O)C1C(c2ccccc2)c2sc(=O)[nH]c2SC31 (centres undefined),-11.1,65.3*,42.0,33.9,-1.9
Cc1ccc2c(c1)nnn2C1CCN(S(=O)(=O)c2ccc(C(=O)N(C)C)cc2)CC1,-7.3,-0.1,0.8,4.4,-9.3
O=C(Nc1cc(Sc2ccccn2)cc([N+](=O)[O-])c1)c1cccc(F)c1,39.0,1.1,-2.0,-2.1,53.2*
CCN(CC)C(=O)Cn1cc(C(=O)C(=O)NCCCn2ccnc2)c2ccccc21,-0.2,-1.9,-0.8,0.1,-28.3
CCOC(=O)C1CCN(c2cc(=O)n(-c3ccccc3Cl)c(=O)[nH]2)CC1,-8.0,59.0*,-0.6,0.4,-8.6
Cn1cc(CCCC(=O)NCc2ccc(F)cc2)c2ccccc21,4.0,?,.,.,.
CNC(=O)/C(C#N)=C/c1c(N2CCN(c3ccccc3)CC2)nc2c(C)cccn2c1=O,7.9,19.0*,.,.,.
Nc1ccc(-c2nc3ccc(C(=O)O)cc3s2)cc1,-6.4,-5.8,35.8,85.7*,-341.1
O=C(O)c1ccc(N=c2oc3cc(O)ccc3cc2C(=O)NCc2ccccc2)cc1,-4.6,168.8*,3.5,88.4*,-41.2
O=C(COC(=O)c1ccc(Cl)nc1)Nc1nnc(-c2ccccc2)o1,-9.9,2.3,.,.,.
O=C(c1sc2cc([N+](=O)[O-])ccc2c1Cl)N1CCCCC1,13.8,0.9,4.1,1.8,25.1
O=C(Nc1ccc2nc(-c3cccs3)c(-c3cccs3)nc2c1)N1CCOCC1,13.1,95.7*,40.7,61.5*,-218.3
CC1(C)CC(=O)C2=C(C1)OC(N)=C(C#N)C2c1ccccc1[N+](=O)[O-] (centres undefined),-7.0,61.3*,85.5*,91.1*,-85.6
O=C(Nc1ccc(N2CCCC2)c(Cl)c1)c1ccc([N+](=O)[O-])cc1,14.4,-0.3,-1.3,-4.0,13.1
SMILES,FAS TE block,RanGTP-Impb inh,Runt-CBFb FRET,Runt-SMMHC FRET,Calpain2 inh
Cc1nnc(SCC(=O)NNC(=O)COc2ccc(Cl)cc2)n1C,-7.9,-2.6,.,.,.
CCCCN(CCCC)C1=Nc2ccccc2N/C1=C(/C#N)C(=O)OCC,11.3,0.5,-22.9,-52.4,6.6
CCOC(=O)N1CCN(CC(=O)Nc2sccc2C#N)CC1,-1.4,?,-1.1,0.3,82.4*
Cc1ccc(-n2c(N)c(-c3nc4ccccc4n3C)sc2=S)cc1,20.6,27.9*,40.5,-0.2,-57.7
C/C(=N\NC(=O)CC#N)c1ccc(Oc2ccccc2)cc1,22.7,-0.7,-0.9,1.3,36.9
CCC(CC)COC(=O)C1=C(C)NC(=O)NC1c1ccc(N(C)C)cc1 (centres undefined),6.3,16.0*,.,.,.
CN(C)/C=N/c1nc2nccc(-c3ccccc3)n2n1,-6.7,0.7,3.5,-2.8,i
CC(C)Oc1ccc(S(=O)(=O)N2CCCCC2)cc1NC(=O)C1=COCCO1,10.8,.,.,.,.
